This passage reports Activity and IC50 results from ChEMBL document CHEMBL5674867, “The SUV39H1 inhibitor chaetocin induces differentiation and shows synergistic cytotoxicity with other epigenetic drugs in acute myeloid leukemia cells” (Blood Cancer J, 2015).

Assay [1] relates to KG-1a. As to the kind of experiment: Induction of myeloid differentiation in human KG-1a cells at 20 uM assessed as increase in CD11b mRNA expression measured after 48 hrs by RT-PCR assay. It is filed as functional, cell-based. The gist of the method: (§1)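 Cells exposed for 48 h (KG-1a in IMDM/15% FBS; HL-60 and U937 in RPMI/10% FBS). Total RNA extracted, 1 µg reverse transcribed, CD11b quantified by SYBR green real-time PCR normalised to actin. Cycling was 30 cycles of 95 °C, 60 °C and 72 °C, 45 s each. Mean ± s.e. of three independent experiments, compared with untreated control.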

For assay [2], the system named is U-937. As to the kind of experiment: Cytotoxicity against human U-937 cells assessed as decrease in cell viability measured after 24 hrs by MTT assay. It is filed as functional, cell-based. Particulars: U-937, 24 h. The gist of the method: (§2)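 MTT viability read 24 h after exposure over a low concentration range (0–25 μM for one inhibitor, 0–100 for the other as printed). IC50 was derived for each line. Culture: HL-60 and U937 in RPMI + 10% FBS, KG-1a in IMDM + 15% FBS.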
(In general: Tetrazolium dyes change colour on reduction, which living cells bring about.)

In assay [3] the test system is U-937. Nature of the assay: Induction of myeloid differentiation in human U-937 cells at 20 uM assessed as increase in CD11b mRNA expression measured after 48 hrs by RT-PCR assay. It counts as functional, cell-based. The essentials:
as §1

The subject of assay [4] is KG-1a. Nature of the assay: Cytotoxicity against human KG-1a cells assessed as decrease in cell viability measured after 48 hrs by MTT assay. It is filed as functional, cell-based.
In assay [5] the test system is KG-1a. Nature of the assay: Cytotoxicity against human KG-1a cells assessed as decrease in cell viability measured after 24 hrs by MTT assay. It counts as functional, cell-based. The essentials:
as §2

The test system of assay [6] is HL-60. Nature of the assay: Cytotoxicity against human HL-60 cells assessed as decrease in cell viability measured after 48 hrs by MTT assay. It counts as functional, cell-based. Particulars: HL-60, 48 h.
For assay [7], the system named is HL-60. Nature of the assay: Cytotoxicity against human HL-60 cells assessed as decrease in cell viability measured after 24 hrs by MTT assay. It counts as functional, cell-based. Particulars: HL-60, 24 h. The essentials: as §2
The subject of assay [8] is HL-60. Nature of the assay: Induction of myeloid differentiation in human HL-60 cells at 20 uM assessed as increase in CD11b mRNA expression measured after 48 hrs by RT-PCR assay. It counts as functional, cell-based. The essentials: as §1
Assay [9] deals with U-937. As to the kind of experiment: Cytotoxicity against human U-937 cells assessed as decrease in cell viability measured after 48 hrs by MTT assay. Particulars: U-937, 48 h. It counts as functional, cell-based.
Assay [10] has as its system U-937. As to the kind of experiment: Induction of myeloid differentiation in human U-937 cells at 0.5 uM measured after 12 hrs by Liu's staining method. It counts as functional, cell-based. The gist of the method: (§3)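 Cells treated for 12 h, spun onto slides by cytospin, stained with Liu's reagent A for 1 min and then reagent B for 2.5 min. Morphology read by light microscopy. KG-1a was grown in IMDM with 15% FBS; HL-60 and U937 in RPMI with 10% FBS.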

Assay [11] has as its system HL-60. As to the kind of experiment: Induction of myeloid differentiation in human HL-60 cells at 0.5 uM measured after 12 hrs by Liu's staining method. It counts as functional, cell-based. The gist of the method:
as §3

The test system of assay [12] is KG-1a. As to the kind of experiment: Induction of myeloid differentiation in human KG-1a cells at 0.5 uM measured after 12 hrs by Liu's staining method. It counts as functional, cell-based. The essentials:
as §3

Assay [13] concerns U-937. Nature of the assay: Induction of myeloid differentiation in human U-937 cells at 20 nM in combination with 0.5 uM SAHA measured after 12 hrs by Liu's staining method. It counts as functional, cell-based. The gist of the method:
(§4)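 Cells received single epigenetic inhibitors or combinations and were collected by cytospin. After Liu's staining (reagent A 1 min, reagent B 2.5 min), differentiated cells were counted under a light microscope. Mean ± s.e. of three independent experiments.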

Assay [14] relates to HL-60. As to the kind of experiment: Induction of myeloid differentiation in human HL-60 cells at 20 nM in combination with 0.5 uM SAHA measured after 12 hrs by Liu's staining method. It is filed as functional, cell-based. The essentials:
as §4

For assay [15], the system named is KG-1a. Nature of the assay: Induction of myeloid differentiation in human KG-1a cells at 20 nM in combination with 0.5 uM SAHA measured after 12 hrs by Liu's staining method. It is filed as functional, cell-based. The gist of the method:
as §4

The subject of assay [16] is KG-1a. Nature of the assay: Cytotoxicity against human KG-1a cells at 20 nM assessed as decrease in cell viability in combination with 0.5 uM SAHA measured after 24 hrs by MTT assay. It is filed as functional.
Assay [17] has as its system U-937. Nature of the assay: Cytotoxicity against human U-937 cells at 20 nM assessed as decrease in cell viability in combination with 0.5 uM SAHA measured after 24 hrs by MTT assay. It is filed as functional.
Assay [18] has as its system HL-60. As to the kind of experiment: Cytotoxicity against human HL-60 cells at 20 nM assessed as decrease in cell viability in combination with 0.5 uM SAHA measured after 24 hrs by MTT assay. It is filed as functional.

Calls of active or inactive are those of the source. The calls are words filed in the database; no cut-off is given here.

Broadly, the IC50 is the concentration needed to halve the response being measured. `COc1cc2c(NC3CCN(C(C)C)CC3)nc(C3CCCCC3)nc2cc1OCCCN1CCCC1`: the result with KG-1a [1], with U-937 [3] and with HL-60 [8] was inactive. Further, the IC50 in the assay on U-937 [2] was 21.4 µM; in the assay with KG-1a [4], 22.4 µM; in the assay with KG-1a [5], 26.5 µM; in the assay with HL-60 [6], 23.8 µM; in the assay on HL-60 [7] it was 27.4 µM; in the assay on U-937 [9], 19.7 µM.
Consider `O=C(CCCCCCC(=O)Nc1ccccc1)NO`, for which the result in the assay on U-937 [10], in the assay with HL-60 [11] and with KG-1a [12] was Active.
Take `CN1C(=O)[C@@]23C[C@]4([C@]56C[C@@]78SS[C@@](CO)(C(=O)N7[C@H]5Nc5ccccc56)N(C)C8=O)c5ccccc5N[C@@H]4N2C(=O)[C@]1(CO)SS3.O=C(CCCCCCC(=O)Nc1ccccc1)NO` [listing 1 of 2 here]: the outcome in the assay with U-937 [13], with HL-60 [14] and with KG-1a [15] was inactive.
`CN1C(=O)[C@@]23C[C@]4([C@]56C[C@@]78SS[C@@](CO)(C(=O)N7[C@H]5Nc5ccccc56)N(C)C8=O)c5ccccc5N[C@@H]4N2C(=O)[C@]1(CO)SS3.O=C(CCCCCCC(=O)Nc1ccccc1)NO` [listing 2 of 2 here]: the Activity was 40% in the assay with KG-1a [16], 20% in the assay with U-937 [17] and 40% in the assay on HL-60 [18].
